This is an account of results in ChEMBL document CHEMBL4020770, “Discovery of N-substituted-endo-3-(8-aza-bicyclo[3.2.1]oct-3-yl)-phenol and -phenyl carboxamide series of μ-opioid receptor antagonists” (Bioorg Med Chem Lett, 2017).

Series [1] has as its target T1, Mu-type opioid receptor (Homo sapiens, UniProt P35372). The series can be described thus: Displacement of [3H]DPN from recombinant human mu opioid receptor expressed in CHOK1 cell membranes. An outline of the steps:
(§1)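 Competition binding with the radioligand [3H]-DPN on membranes from CHO-K1 cells stably transfected with human recombinant μ or δ opioid receptor or guinea pig κ opioid receptor. Affinity is reported as pKi.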
On the technique in general: In a radioligand displacement assay an active substance lowers the binding of a labelled ligand.

Series [2] concerns the target Delta-type opioid receptor (Homo sapiens, UniProt P41143). The series is described as follows: Displacement of [3H]DPN from recombinant human delta opioid receptor expressed in CHOK1 cell membranes. The essentials: as §1
The target in series [3] is Kappa-type opioid receptor (Cavia porcellus, UniProt P41144). The series can be described thus: Displacement of [3H]DPN from guinea pig kappa opioid receptor expressed in CHOK1 cell membranes. The essentials: as §1
Chain of Kappa-type opioid receptor (P41144 whole entry): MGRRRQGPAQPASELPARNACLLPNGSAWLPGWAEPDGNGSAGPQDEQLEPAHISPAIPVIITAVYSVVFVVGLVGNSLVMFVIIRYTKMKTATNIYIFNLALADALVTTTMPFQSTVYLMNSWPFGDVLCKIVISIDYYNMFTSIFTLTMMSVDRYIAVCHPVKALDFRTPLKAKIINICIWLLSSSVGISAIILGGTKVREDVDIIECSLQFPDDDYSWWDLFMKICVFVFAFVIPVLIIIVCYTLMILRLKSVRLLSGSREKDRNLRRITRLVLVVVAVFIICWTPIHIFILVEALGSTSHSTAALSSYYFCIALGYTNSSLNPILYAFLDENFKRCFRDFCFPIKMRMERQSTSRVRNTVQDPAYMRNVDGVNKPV
A short description of series [4]: (§2) Half life in rat liver microsomes. As to conditions: liver microsomes. In kind it is ADME, microsome. A general note: Microsomes from liver hold many membrane-bound enzymes, among them those of drug oxidation.
Series [5] is described as follows: (§3) Half life in dog liver microsomes. In kind it is ADME, Canis lupus familiaris, microsome. Conditions: liver microsomes.
Series [6] can be described thus: (§4) Half life in human liver microsomes. As to conditions: liver microsomes. In kind it is ADME, microsome.
Series [7] deals with Liver. The series is described as §2. In kind it is ADME, microsome. Conditions: microsomes.
Series [8] concerns Liver. The description is as §3. In kind it is ADME, Canis lupus familiaris, microsome. Conditions: microsomes.
For series [9], the system named is Liver. Described as §4. In kind it is ADME, microsome. As to conditions: microsomes.
For series [10], the target named is T1, Mu-type opioid receptor. The series is described as follows: Intrinsic activity at recombinant human mu opioid receptor expressed in CHOK1 cells by [35S]GTPgammaS binding assay relative to DAMGO. In kind it is functional, cell-based. An outline of the steps:
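Membranes from CHO-K1 cells stably transfected with human recombinant μ-opioid receptor; agonist activity measured as [35S]-GTPγS binding. Maximum compound-evoked response minus basal, expressed as percentage of the maximum response evoked by DAMGO.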
(GTPγS is a poorly hydrolysed GTP analogue; its binding reports G protein activation.)

As usually defined, the Ki is a measure of affinity in units of concentration, obtained from inhibition or displacement. The term half-life denotes how long it takes for the measured level to halve.

Chain of Delta-type opioid receptor (P41143 whole entry): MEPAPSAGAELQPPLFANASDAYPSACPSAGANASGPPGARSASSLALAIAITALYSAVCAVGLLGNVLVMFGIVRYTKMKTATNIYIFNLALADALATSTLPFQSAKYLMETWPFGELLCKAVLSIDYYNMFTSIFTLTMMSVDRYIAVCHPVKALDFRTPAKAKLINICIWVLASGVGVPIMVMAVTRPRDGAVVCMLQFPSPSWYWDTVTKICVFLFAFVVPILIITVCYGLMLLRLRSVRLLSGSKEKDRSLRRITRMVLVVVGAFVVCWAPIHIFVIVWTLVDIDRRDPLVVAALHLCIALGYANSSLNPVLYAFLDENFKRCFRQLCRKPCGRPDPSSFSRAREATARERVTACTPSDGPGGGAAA
T1 sequence (P35372 whole entry): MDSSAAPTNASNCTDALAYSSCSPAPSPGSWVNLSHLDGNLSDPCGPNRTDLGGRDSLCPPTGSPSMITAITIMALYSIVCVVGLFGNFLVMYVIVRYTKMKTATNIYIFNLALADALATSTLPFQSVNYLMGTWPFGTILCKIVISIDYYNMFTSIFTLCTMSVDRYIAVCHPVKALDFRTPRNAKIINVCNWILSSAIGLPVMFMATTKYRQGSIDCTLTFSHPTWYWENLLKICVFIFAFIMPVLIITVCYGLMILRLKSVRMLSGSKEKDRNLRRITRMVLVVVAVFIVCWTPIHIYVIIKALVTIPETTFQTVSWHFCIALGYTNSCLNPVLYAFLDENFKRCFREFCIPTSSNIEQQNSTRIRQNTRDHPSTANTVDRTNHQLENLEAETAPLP

As for `Oc1cccc(C2C[C@H]3CC[C@H](C2)N3CCCc2ccccc2)c1` (relative stereo; 12a), the Ki in series [1] is 0.1 nM; in series [2], 0.794 nM; in series [3], 0.1 nM. The results for the half-life in [4], in series [5] and in series [6] were 2 min, 2 min and 15 min, respectively.

In the case of `CCCCCCCN1[C@@H]2CC[C@@H]1CC(c1cccc(C(N)=O)c1)C2` (relative stereo), the figures for the Ki in series [1], in series [2] and in [3] were 0.398 nM, 3.16 nM and 0.398 nM, respectively. Besides, the t1/2 is reported as greater than 90 min in series [7], 20 min in series [8] and 40 min in [9].

As for `C[N+]1(CC2CC2)CC[C@]23c4c5ccc(O)c4O[C@H]2C(=O)CC[C@@]3(O)[C@H]1C5` (some centres not stated) [METHYLNALTREXONE], the figures for the Ki in series [1] and in series [3] were 7.94 nM and 20 nM, respectively. Further, in series [10], the Intrinsic activity came out at 24%. For the same compound, the half-life in [4], in [5] and in series [6] was greater than 90 min each time.

For the compound `O=C1c2ccccc2C(=O)N1CCCCN1[C@@H]2CC[C@@H]1CC(c1cccc(O)c1)C2` (relative stereo; 21a), the Ki is 0.794 nM in [1], 25.1 nM in [2] and 0.794 nM in series [3]. In addition, the half-life amounted to 18 min in series [4], 11 min in [5] and 33 min in [6].

For `NC(=O)c1cccc(C2C[C@H]3CC[C@H](C2)N3CCCc2ccccc2)c1` (relative stereo; 24b), the Ki in [1] is 15.8 nM; in series [2], 200 nM. Also, the t1/2 in series [7] came to 11 min; in series [8], 18 min.

As for `NC(=O)c1cccc(C2C[C@H]3CC[C@H](C2)N3CC(O)Cc2ccccc2)c1` (stereo in doubt; 31b), the Ki in series [1] was 31.6 nM; in [2] it was 501 nM; in [3], 79.4 nM. Also, the t1/2 was determined as 14 min in series [7] and 59 min in series [8].

`NC(=O)c1cccc(C2C[C@H]3CC[C@H](C2)N3CCCCN2C(=O)c3ccccc3C2=O)c1` (relative stereo; 29a): the Ki in series [1] was 1.58 nM; in series [2], 79.4 nM; in [3], 3.16 nM. Further, the half-life was greater than 90 min in [4], 18 min in series [5] and greater than 90 min in series [6].

`NC(=O)c1cccc(C2C[C@H]3CC[C@H](C2)N3CC(O)Cc2ccccc2)c1` (relative stereo): the Ki in series [1] is 0.251 nM; in [2], 3.98 nM; in series [3], 0.316 nM. In series [7], this compound gave a t1/2 of 31 min. Also, the half-life in series [5] and in series [6] was greater than 90 min in each case.

For the compound `CC(C)(C)c1ccc(CN2[C@@H]3CC[C@@H]2CC(c2cccc(C(N)=O)c2)C3)cc1` (relative stereo; 28a), the Ki was 0.1 nM in series [1], 1.58 nM in [2] and 0.1 nM in [3]. Moreover, the half-life in [4], in series [5] and in series [6] was greater than 90 min each time.

For `NC(=O)c1cccc(C2C[C@H]3CC[C@H](C2)N3CCCc2ccccc2)c1` (relative stereo; 24a), the Ki is 0.126 nM in series [1], 1.26 nM in series [2] and 0.158 nM in series [3]. Also, the t1/2 in series [7] and in [8] was greater than 90 min in each case. In [6], this compound had a half-life greater than 90 min.

Consider `NC(=O)c1cccc(C2C[C@H]3CC[C@H](C2)N3CC(=O)C2CCCCC2)c1` (relative stereo; 30b), for which the Ki in [1] was 15.8 nM; in series [2] it was 398 nM; in series [3] it was 20 nM. The t1/2 stood at 81 min in [7] and 9 min in [8].

For `C[C@H]1CN(C[C@H](Cc2ccccc2)C(=O)NCC(=O)O)CC[C@@]1(C)c1cccc(O)c1` [ALVIMOPAN], the Ki in series [2] and in series [3] was 5.01 nM each time. The Intrinsic activity in series [10] is -6%. Further, the half-life in series [4], in [5] and in series [6] was greater than 90 min in each case.

Turning to `O=C1c2ccccc2C(=O)N1CCCCN1[C@@H]2CC[C@@H]1CC(c1cccc(O)c1)C2` (relative stereo; 21b), the Ki in series [1] was 39.8 nM; in [2], 794 nM; in series [3], 79.4 nM. The t1/2 in [7] came to 21 min; in [8], 12 min; in series [9] it was 38 min.

As to `NC(=O)c1cccc(C2C[C@H]3CC[C@H](C2)N3Cc2c(F)cccc2F)c1` (relative stereo; 26b), the inhibition constant Ki was 1260 nM in series [1], 5010 nM in [2] and 398 nM in [3]. This compound also showed a t1/2 in series [7] of 74 min.

In the case of `CCCCCCCN1[C@@H]2CC[C@@H]1CC(c1cccc(C(N)=O)c1)C2` (some centres not stated), the Ki is 31.6 nM in [1] and 501 nM in [2]. The t1/2 in [7] is reported as 7 min; in series [8], 2 min; in [9], 10 min.

As for `O=C(CN1[C@@H]2CC[C@@H]1CC(c1cccc(O)c1)C2)C1CCCCC1` (relative stereo; 22a), the Ki is 0.1 nM in series [1], 0.501 nM in [2] and 0.01 nM in series [3]. Further, the half-life in [4] worked out at 2 min; in series [5], 2 min; in series [6] it was 12 min.

Consider `CCCCCCCN1[C@@H]2CC[C@@H]1CC(c1cccc(O)c1)C2` (relative stereo; 17b), for which the results for the inhibitory constant (Ki) in series [1], in series [2] and in series [3] were 20 nM, 251 nM and 25.1 nM, respectively. Besides, the t1/2 came out at 2 min in series [7], 9 min in series [8] and 2 min in [9].

Take `NC(=O)c1cccc(C2C[C@H]3CC[C@H](C2)N3CCCOc2ccccc2)c1` (relative stereo): the Ki in series [1] is 0.2 nM; in [2] it was 3.98 nM; in series [3] it was 0.794 nM. Besides, the half-life was 2 min in [4], 7 min in [5] and greater than 90 min in [6].

As to `NC(=O)c1cccc(C2C[C@H]3CC[C@H](C2)N3Cc2c(F)cccc2F)c1` (relative stereo; 26a), the Ki in series [1] is 31.6 nM; in series [2] it was 316 nM; in series [3], 15.8 nM. The compound further had a t1/2 in series [7] of 26 min. For the same compound, the half-life in series [5] and in series [6] was greater than 90 min in each case.
